Measured values reported in ChEMBL document CHEMBL5131563, “Accelerated Identification of Cell Active KRAS Inhibitory Macrocyclic Peptides using Mixture Libraries and Automated Ligand Identification System (ALIS) Technology” (J Med Chem, 2022).
*1 amine or outer side, *2 acyl side, *3 side chain or, on linkers, in order; H or OH if unused. Where a SMILES comes first, the peptide text is derived from it. Bridges are numbered along the chain shown (N, C = ends). [ ]: non-standard residue; d: D form. Phe(3,4,5-F3) = N[C@@H](Cc1cc(F)c(F)c(F)c1)C(=O)O; Pro(trans-3-OAllyl) = C=CCO[C@H]1CCN[C@@H]1C(=O)O; X2 = O=C([C@@H]1[C@H]2CC[C@H](C2)N1[*:1])[*:2]; Pro(3R-Ph) = O=C(O)[C@H]1NCC[C@@H]1c1ccccc1; Ala(4-thiazolyl) = N[C@@H](Cc1cscn1)C(=O)O; Bip = N[C@@H](Cc1ccc(-c2ccccc2)cc1)C(=O)O; X5 = C[C@H]1CCN([*:1])[C@@H]1C(=O)[*:2]; Ala(cPent) = N[C@@H](CC1CCCC1)C(=O)O; hPhe = N[C@@H](CCc1ccccc1)C(=O)O; Abu(4-CN) = N#CCC[C@H](N)C(=O)O; Aad = N[C@@H](CCCC(=O)O)C(=O)O; Cha = N[C@@H](CC1CCCCC1)C(=O)O; Ahp(2) = CCCCC[C@H](N)C(=O)O; Cba = N[C@@H](CC1CCC1)C(=O)O; hLeu = CC(C)CC[C@H](N)C(=O)O; Nle = CCCC[C@H](N)C(=O)O

Tests used:
GTPase KRas = GTPase KRas (Homo sapiens, UniProt P01116, G12D); assay: Inhibition of recombinant biotinylated KRAS G12D mutant (unknown origin) assessed as inhibition of SOS-catalyzed nucleotide exchange preincubated for 60 mins followed by addition of human SOS protein and unlabeled GTP and measured after 60 mins by TR-FRET analysis
Method in brief: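 Biotinylated KRAS G12D was treated in EDTA buffer (1 h, RT), then loaded at 90 nM with 900 nM Bodipy-GDP and 15 nM Tb-streptavidin in Mg2+ buffer, HEPES pH 7.5 (6 h, RT). It was used at 1.5 nM assay solution with a 10-point, 3-fold DMSO compound series for 60 min at RT. A solution of 120 nM human SOS plus GTP was added for 60 min. The read-out was TR-FRET at 520/495 nm, normalized to DMSO and saturating-inhibitor controls, with a 4-parameter fit.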

[1] = Stability in human HeLa cell homogenate assessed as half life by LC-MS/MS analysis; assay type: ADME, cell-based
Method in brief: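 HeLa cells suspended at 1 × 10^6 cells/mL, probe-sonicated on ice until homogeneous, stored frozen at –20 °C. Peptides incubated with homogenate (1 × 10^6 cells/mL equivalent); peptide loss over time quantified by LC-MS/MS to derive t1/2.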

GTPase KRas, sequence (P01116 whole entry G12D): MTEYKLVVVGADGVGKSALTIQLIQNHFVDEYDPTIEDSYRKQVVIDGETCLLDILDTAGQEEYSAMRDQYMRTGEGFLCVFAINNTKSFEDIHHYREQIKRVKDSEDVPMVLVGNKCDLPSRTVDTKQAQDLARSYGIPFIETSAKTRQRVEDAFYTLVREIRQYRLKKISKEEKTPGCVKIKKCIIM

Structure (SMILES) | IC50 (GTPase KRas) [nM] | half-life [1] [min]
CC(=O)N[C@@H](CCCNC(=N)N)C(=O)N[C@@H](CCCNC(=N)N)C(=O)N[C@H]1CSSC[C@@H](C(=O)N[C@@H](CCCNC(=N)N)C(=O)N[C@@H](CCCNC(=N)N)C(N)=O)NC(=O)[C@H](C(C)C)NC(=O)[C@@H]2CCCN2C(=O)[C@H](CC(=O)O)NC(=O)[C@H](Cc2ccc(O)cc2)NC(=O)[C@H](CO)NC(=O)[C@H](CCC(C)C)NC(=O)[C@H](CCc2ccccc2)NC(=O)[C@H](CC(C)C)NC(=O)[C@@H]2CCCN2C1=O (Ac-RRCPL[hPhe][hLeu]SYDPVCRR-NH2; disulfide 3-13) | > 11100 | 14
CC[C@H](C)[C@@H]1NC(=O)[C@H](Cc2ccc(O)cc2)NC(=O)[C@H](CC(C)C)NC(=O)[C@@H]2CCCN2C(=O)[C@@H](NC(=O)[C@H](CCCNC(=N)N)NC(=O)[C@H](CCCNC(=N)N)NC(C)=O)CSSC[C@@H](C(=O)N[C@@H](CCCNC(=N)N)C(=O)N[C@@H](CCCNC(=N)N)C(N)=O)NC(=O)[C@H](C(C)C)NC(=O)[C@@H]2CCCN2C(=O)[C@H](CC(=O)O)NC(=O)[C@H](CC2CCCCC2)NC(=O)[C@H](CO)NC1=O | 1470 | 15
CCCCC[C@@H]1NC(=O)[C@@H]2CCCN2C(=O)[C@H](CC(=O)O)NC(=O)[C@H](Cc2ccc(O)cc2)NC(=O)[C@H](CO)NC(=O)[C@H]([C@@H](C)CC)NC(=O)[C@H](Cc2ccc(-c3ccccc3)cc2)NC(=O)[C@H](CC(C)C)NC(=O)[C@@H]2CCCN2C(=O)[C@@H](NC(=O)[C@H](CCCNC(=N)N)NC(=O)[C@H](CCCNC(=N)N)NC(C)=O)CSSC[C@@H](C(=O)N[C@@H](CCCNC(=N)N)C(=O)N[C@@H](CCCNC(=N)N)C(N)=O)NC1=O (Ac-RRCPL[Bip]ISYDP[Ahp(2)]CRR-NH2; disulfide 3-13) | 5 | –
CC[C@H](C)[C@@H]1NC(=O)[C@H](Cc2ccc(-c3ccccc3)cc2)NC(=O)[C@H](CC(C)C)NC(=O)[C@@H]2CCCN2C(=O)[C@@H](NC(=O)[C@H](CCCNC(=N)N)NC(=O)[C@H](CCCNC(=N)N)NC(C)=O)CSSC[C@@H](C(=O)N[C@@H](CCCNC(=N)N)C(=O)N[C@@H](CCCNC(=N)N)C(N)=O)NC(=O)[C@H](C(C)C)NC(=O)[C@@H]2CCCN2C(=O)[C@H](CC(=O)O)NC(=O)[C@H](Cc2ccc(O)cc2)NC(=O)[C@H](CO)NC1=O (Ac-RRCPL[Bip]ISYDPVCRR-NH2; disulfide 3-13) | 7 | 55
CCCC[C@@H]1NC(=O)[C@H]([C@@H](C)CC)NC(=O)[C@H](Cc2ccc(O)cc2)NC(=O)[C@H](CC(C)C)NC(=O)[C@@H]2CCCN2C(=O)[C@@H](NC(=O)[C@H](CCCNC(=N)N)NC(=O)[C@H](CCCNC(=N)N)NC(C)=O)CSSC[C@@H](C(=O)N[C@@H](CCCNC(=N)N)C(=O)N[C@@H](CCCNC(=N)N)C(N)=O)NC(=O)[C@H](C(C)C)NC(=O)[C@@H]2CCCN2C(=O)[C@H](CC(=O)O)NC(=O)[C@H](Cc2ccc(O)cc2)NC1=O (Ac-RRCPLYI[Nle]YDPVCRR-NH2; disulfide 3-13) | > 11100 | 25
CC[C@H](C)[C@@H]1NC(=O)[C@H](Cc2ccc(O)cc2)NC(=O)[C@H](CC(C)C)NC(=O)[C@@H]2CCCN2C(=O)[C@@H](NC(=O)[C@H](CCCNC(=N)N)NC(=O)[C@H](CCCNC(=N)N)NC(C)=O)CSSC[C@@H](C(=O)N[C@@H](CCCNC(=N)N)C(=O)N[C@@H](CCCNC(=N)N)C(N)=O)NC(=O)[C@H](C(C)C)NC(=O)[C@@H]2CCCN2C(=O)[C@H](CC(=O)O)NC(=O)[C@H](Cc2ccc(O)cc2)NC(=O)[C@H](CO)NC1=O (Ac-RRCPLYISYDPVCRR-NH2; disulfide 3-13) | 54 | 23
CC(=O)N[C@@H](CCCNC(=N)N)C(=O)N[C@@H](CCCNC(=N)N)C(=O)N[C@H]1CSSC[C@@H](C(=O)N[C@@H](CCCNC(=N)N)C(=O)N[C@@H](CCCNC(=N)N)C(N)=O)NC(=O)[C@H](C(C)C)NC(=O)[C@@H]2CCCN2C(=O)[C@H](CC(=O)O)NC(=O)[C@H](Cc2ccc(O)cc2)NC(=O)[C@H](CO)NC(=O)[C@H](CCC(C)C)NC(=O)[C@H](Cc2ccc(-c3ccccc3)cc2)NC(=O)[C@H](CC(C)C)NC(=O)[C@@H]2CCCN2C1=O (Ac-RRCPL[Bip][hLeu]SYDPVCRR-NH2; disulfide 3-13) | > 11100 | 17
CC[C@H](C)[C@@H]1NC(=O)[C@H](Cc2ccc(-c3ccccc3)cc2)NC(=O)[C@H](CC(C)C)NC(=O)[C@@H]2[C@H]3CC[C@H](C3)N2C(=O)[C@@H](NC(=O)[C@H](CCCNC(=N)N)NC(=O)[C@H](CCCNC(=N)N)NC(C)=O)CSSC[C@@H](C(=O)N[C@@H](CCCNC(=N)N)C(=O)N[C@@H](CCCNC(=N)N)C(N)=O)NC(=O)[C@H](C(C)C)NC(=O)[C@@H]2CCCN2C(=O)[C@H](CC(=O)O)NC(=O)[C@H](Cc2ccc(O)cc2)NC(=O)[C@H](CO)NC1=O (Ac-RRC[X2]L[Bip]ISYDPVCRR-NH2; disulfide 3-13) | 201 | –
CC(=O)N[C@@H](CCCNC(=N)N)C(=O)N[C@@H](CCCNC(=N)N)C(=O)N[C@H]1CSSC[C@@H](C(=O)N[C@@H](CCCNC(=N)N)C(=O)N[C@@H](CCCNC(=N)N)C(N)=O)NC(=O)[C@H](C(C)C)NC(=O)[C@@H]2CCCN2C(=O)[C@H](CC(=O)O)NC(=O)[C@H](Cc2ccc(O)cc2)NC(=O)[C@H](CO)NC(=O)[C@H](CCC(C)C)NC(=O)[C@H](CC2CCCCC2)NC(=O)[C@H](CC(C)C)NC(=O)[C@@H]2CCCN2C1=O (Ac-RRCPL[Cha][hLeu]SYDPVCRR-NH2; disulfide 3-13) | > 11100 | 25
CC(=O)N[C@@H](CCCNC(=N)N)C(=O)N[C@@H](CCCNC(=N)N)C(=O)N[C@H]1CSSC[C@@H](C(=O)N[C@@H](CCCNC(=N)N)C(=O)N[C@@H](CCCNC(=N)N)C(N)=O)NC(=O)[C@H](C(C)C)NC(=O)[C@@H]2CCCN2C(=O)[C@H](CC(=O)O)NC(=O)[C@H](Cc2ccc(O)cc2)NC(=O)[C@H](CO)NC(=O)[C@H](CC2CCCC2)NC(=O)[C@H](CC2CCCCC2)NC(=O)[C@H](CC(C)C)NC(=O)[C@@H]2CCCN2C1=O (Ac-RRCPL[Cha][Ala(cPent)]SYDPVCRR-NH2; disulfide 3-13) | > 11100 | 21
CC[C@H](C)[C@@H]1NC(=O)[C@H](Cc2ccc(-c3ccccc3)cc2)NC(=O)[C@H](CC(C)C)NC(=O)[C@@H]2CCCN2C(=O)[C@@H](NC(=O)[C@H](CCCNC(=N)N)NC(=O)[C@H](CCCNC(=N)N)NC(C)=O)CSSC[C@@H](C(=O)N[C@@H](CCCNC(=N)N)C(=O)N[C@@H](CCCNC(=N)N)C(N)=O)NC(=O)[C@H](CCC#N)NC(=O)[C@@H]2CCCN2C(=O)[C@H](CC(=O)O)NC(=O)[C@H](Cc2ccc(O)cc2)NC(=O)[C@H](CO)NC1=O (Ac-RRCPL[Bip]ISYDP[Abu(4-CN)]CRR-NH2; disulfide 3-13) | 24 | –
CC[C@H](C)[C@@H]1NC(=O)[C@H](Cc2ccc(-c3ccccc3)cc2)NC(=O)[C@H](CC(C)C)NC(=O)[C@@H]2CCCN2C(=O)[C@@H](NC(=O)[C@H](CCCNC(=N)N)NC(=O)[C@H](CCCNC(=N)N)NC(C)=O)CSSC[C@@H](C(=O)N[C@@H](CCCNC(=N)N)C(=O)N[C@@H](CCCNC(=N)N)C(N)=O)NC(=O)[C@H](CCCC(=O)O)NC(=O)[C@@H]2[C@@H](C)CCN2C(=O)[C@H](CC(=O)O)NC(=O)[C@H](Cc2ccc(O)cc2)NC(=O)[C@H](CO)NC1=O (Ac-RRCPL[Bip]ISYD[X5][Aad]CRR-NH2; disulfide 3-13) | 43 | –
CC[C@H](C)[C@@H]1NC(=O)[C@H](Cc2ccc(-c3ccccc3)cc2)NC(=O)[C@H](CC2CCC2)NC(=O)[C@@H]2[C@@H](c3ccccc3)CCN2C(=O)[C@@H](NC(=O)[C@H](CCCNC(=N)N)NC(=O)[C@H](CCCNC(=N)N)NC(C)=O)CSSC[C@@H](C(=O)N[C@@H](CCCNC(=N)N)C(=O)N[C@@H](CCCNC(=N)N)C(N)=O)NC(=O)[C@H](C(C)C)NC(=O)[C@@H]2CCCN2C(=O)[C@H](CC(=O)O)NC(=O)[C@H](Cc2ccc(O)cc2)NC(=O)[C@H](CO)NC1=O (Ac-RRC[Pro(3R-Ph)][Cba][Bip]ISYDPVCRR-NH2; disulfide 3-13) | 7 | –
CC[C@H](C)[C@@H]1NC(=O)[C@H](Cc2ccc(O)cc2)NC(=O)[C@H](CC(C)C)NC(=O)[C@@H]2CCCN2C(=O)[C@@H](NC(=O)[C@H](CCCNC(=N)N)NC(=O)[C@H](CCCNC(=N)N)NC(C)=O)CSSC[C@@H](C(=O)N[C@@H](CCCNC(=N)N)C(=O)N[C@@H](CCCNC(=N)N)C(N)=O)NC(=O)[C@H](C(C)C)NC(=O)[C@@H]2CCCN2C(=O)[C@H](CC(=O)O)NC(=O)[C@H](Cc2cc(F)c(F)c(F)c2)NC(=O)[C@H](Cc2cscn2)NC1=O (Ac-RRCPLYI[Ala(4-thiazolyl)][Phe(3,4,5-F3)]DPVCRR-NH2; disulfide 3-13) | > 11100 | –
CC[C@H](C)[C@@H]1NC(=O)[C@H](Cc2ccc(-c3ccccc3)cc2)NC(=O)[C@H](CC(C)C)NC(=O)[C@@H]2[C@@H](c3ccccc3)CCN2C(=O)[C@@H](NC(=O)[C@H](CCCNC(=N)N)NC(=O)[C@H](CCCNC(=N)N)NC(C)=O)CSSC[C@@H](C(=O)N[C@@H](CCCNC(=N)N)C(=O)N[C@@H](CCCNC(=N)N)C(N)=O)NC(=O)[C@H](C(C)C)NC(=O)[C@@H]2CCCN2C(=O)[C@H](CC(=O)O)NC(=O)[C@H](Cc2ccc(O)cc2)NC(=O)[C@H](CO)NC1=O (Ac-RRC[Pro(3R-Ph)]L[Bip]ISYDPVCRR-NH2; disulfide 3-13) | 1 | –
C=CCO[C@H]1CCN2C(=O)[C@@H](NC(=O)[C@H](CCCNC(=N)N)NC(=O)[C@H](CCCNC(=N)N)NC(C)=O)CSSC[C@@H](C(=O)N[C@@H](CCCNC(=N)N)C(=O)N[C@@H](CCCNC(=N)N)C(N)=O)NC(=O)[C@H](C(C)C)NC(=O)[C@@H]3CCCN3C(=O)[C@H](CC(=O)O)NC(=O)[C@H](Cc3ccc(O)cc3)NC(=O)[C@H](CO)NC(=O)[C@H]([C@@H](C)CC)NC(=O)[C@H](Cc3ccc(-c4ccccc4)cc3)NC(=O)[C@H](CC3CCC3)NC(=O)[C@H]12 (Ac-RRC[Pro(trans-3-OAllyl)][Cba][Bip]ISYDPVCRR-NH2; disulfide 3-13) | 2 | –
